Assay results reported in ChEMBL document CHEMBL5653631, “A Potent and Selective ULK1 Inhibitor Suppresses Autophagy and Sensitizes Cancer Cells to Nutrient Stress” (iScience, 2018).
Values belong to the compound of their own block, whether it stands above or below them.

Assays:
[1] = target: T1, Mitogen-activated protein kinase kinase kinase 5 (Homo sapiens) (UniProt Q99683); assay: Inhibition of human recombinant MAP3K5 at 500 nM in presence of ATP by radiometric assay relative to control
T1 sequence (whole entry): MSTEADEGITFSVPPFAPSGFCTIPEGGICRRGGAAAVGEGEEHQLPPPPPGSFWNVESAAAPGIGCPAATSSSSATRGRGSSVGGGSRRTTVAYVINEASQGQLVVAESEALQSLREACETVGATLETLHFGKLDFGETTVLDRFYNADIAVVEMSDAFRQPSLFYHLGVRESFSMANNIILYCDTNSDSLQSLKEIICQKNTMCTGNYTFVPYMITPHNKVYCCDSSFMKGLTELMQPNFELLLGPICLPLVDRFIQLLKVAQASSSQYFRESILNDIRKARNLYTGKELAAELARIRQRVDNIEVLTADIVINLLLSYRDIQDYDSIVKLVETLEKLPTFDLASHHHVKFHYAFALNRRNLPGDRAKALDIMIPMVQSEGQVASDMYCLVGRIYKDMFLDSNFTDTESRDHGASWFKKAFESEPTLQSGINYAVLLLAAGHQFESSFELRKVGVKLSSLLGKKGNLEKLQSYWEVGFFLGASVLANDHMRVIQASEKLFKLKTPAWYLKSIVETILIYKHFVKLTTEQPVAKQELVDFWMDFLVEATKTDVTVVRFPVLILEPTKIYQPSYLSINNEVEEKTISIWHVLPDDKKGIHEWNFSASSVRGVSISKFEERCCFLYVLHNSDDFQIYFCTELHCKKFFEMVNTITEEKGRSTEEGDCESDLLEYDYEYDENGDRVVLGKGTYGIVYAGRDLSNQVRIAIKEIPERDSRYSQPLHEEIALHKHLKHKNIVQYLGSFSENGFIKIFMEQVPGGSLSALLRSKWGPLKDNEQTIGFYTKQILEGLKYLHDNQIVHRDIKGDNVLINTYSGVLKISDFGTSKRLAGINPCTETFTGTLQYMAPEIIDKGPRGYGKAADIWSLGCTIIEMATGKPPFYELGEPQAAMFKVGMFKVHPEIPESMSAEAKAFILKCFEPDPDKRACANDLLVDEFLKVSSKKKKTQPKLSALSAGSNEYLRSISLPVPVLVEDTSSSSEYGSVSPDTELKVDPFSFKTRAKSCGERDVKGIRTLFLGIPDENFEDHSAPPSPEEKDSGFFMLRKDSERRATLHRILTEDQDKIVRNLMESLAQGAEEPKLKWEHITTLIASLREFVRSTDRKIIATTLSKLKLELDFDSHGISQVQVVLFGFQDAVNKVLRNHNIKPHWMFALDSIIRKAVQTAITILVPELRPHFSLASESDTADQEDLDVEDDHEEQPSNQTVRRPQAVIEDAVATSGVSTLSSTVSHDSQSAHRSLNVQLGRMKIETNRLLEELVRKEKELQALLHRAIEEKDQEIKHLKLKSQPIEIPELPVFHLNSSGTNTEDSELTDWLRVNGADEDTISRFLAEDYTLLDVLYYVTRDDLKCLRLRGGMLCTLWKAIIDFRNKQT

[2] = target: BDNF/NT-3 growth factors receptor (Homo sapiens) (UniProt Q16620); assay: Inhibition of human recombinant TRKB at 500 nM in presence of ATP by radiometric assay relative to control
[3] = target: Homeodomain-interacting protein kinase 2 (Homo sapiens) (UniProt Q9H2X6); assay: Inhibition of human recombinant HIPK2 at 40 nM in presence of ATP by radiometric assay relative to control
[4] = target: T2, Cytoplasmic tyrosine-protein kinase BMX (Homo sapiens) (UniProt P51813); assay: Inhibition of human recombinant BMX at 15 nM in presence of ATP by radiometric assay relative to control
T2 sequence (whole entry): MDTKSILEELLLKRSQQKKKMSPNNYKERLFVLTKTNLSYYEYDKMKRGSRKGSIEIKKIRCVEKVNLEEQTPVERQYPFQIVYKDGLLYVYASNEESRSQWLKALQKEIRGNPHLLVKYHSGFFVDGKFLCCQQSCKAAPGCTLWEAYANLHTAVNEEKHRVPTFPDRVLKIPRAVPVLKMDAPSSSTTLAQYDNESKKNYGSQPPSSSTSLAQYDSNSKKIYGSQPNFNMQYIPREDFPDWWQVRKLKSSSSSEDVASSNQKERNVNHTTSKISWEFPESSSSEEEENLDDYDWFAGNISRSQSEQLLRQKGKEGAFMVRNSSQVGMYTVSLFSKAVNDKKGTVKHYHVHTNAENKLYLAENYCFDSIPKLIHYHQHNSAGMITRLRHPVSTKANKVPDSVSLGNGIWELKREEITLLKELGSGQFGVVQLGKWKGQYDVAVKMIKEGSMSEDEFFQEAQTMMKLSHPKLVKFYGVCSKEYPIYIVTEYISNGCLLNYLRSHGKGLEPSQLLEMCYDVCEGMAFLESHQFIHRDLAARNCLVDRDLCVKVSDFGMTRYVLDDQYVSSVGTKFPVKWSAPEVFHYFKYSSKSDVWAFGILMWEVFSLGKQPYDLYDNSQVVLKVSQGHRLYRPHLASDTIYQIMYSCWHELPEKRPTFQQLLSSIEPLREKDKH
Summary of the method: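 Part of a radiometric in vitro activity panel of 327 recombinant human kinases. Each kinase was tested in duplicate at one inhibitor concentration. Activity remaining was expressed as a percentage of the vehicle control, and percent inhibition was taken as 100 minus that value.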

[5] = target: T3, MAP kinase-activated protein kinase 5 (Homo sapiens) (UniProt Q8IW41); assay: Inhibition of human recombinant MAPKAPK5 at 15 nM related to control ULK1
T3 sequence (whole entry): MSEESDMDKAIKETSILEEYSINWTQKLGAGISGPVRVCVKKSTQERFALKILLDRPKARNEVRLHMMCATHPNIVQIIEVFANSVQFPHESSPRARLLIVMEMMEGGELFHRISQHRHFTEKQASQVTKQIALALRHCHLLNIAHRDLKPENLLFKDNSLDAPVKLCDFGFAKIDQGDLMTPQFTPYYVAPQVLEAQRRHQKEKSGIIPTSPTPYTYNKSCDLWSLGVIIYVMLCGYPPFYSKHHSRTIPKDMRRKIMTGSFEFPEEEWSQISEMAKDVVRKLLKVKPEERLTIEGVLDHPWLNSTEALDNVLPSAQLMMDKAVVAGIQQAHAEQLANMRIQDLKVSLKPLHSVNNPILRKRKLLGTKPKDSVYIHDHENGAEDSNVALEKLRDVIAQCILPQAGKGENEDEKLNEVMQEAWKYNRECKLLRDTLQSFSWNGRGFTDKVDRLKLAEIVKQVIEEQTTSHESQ

[6] = target: Serine/threonine-protein kinase PRP4 homolog (Homo sapiens) (UniProt Q13523); assay: Inhibition of human recombinant PRP4 at 15 nM related to control ULK1
Chain of Serine/threonine-protein kinase PRP4 homolog (Homo sapiens) (Q13523 whole entry): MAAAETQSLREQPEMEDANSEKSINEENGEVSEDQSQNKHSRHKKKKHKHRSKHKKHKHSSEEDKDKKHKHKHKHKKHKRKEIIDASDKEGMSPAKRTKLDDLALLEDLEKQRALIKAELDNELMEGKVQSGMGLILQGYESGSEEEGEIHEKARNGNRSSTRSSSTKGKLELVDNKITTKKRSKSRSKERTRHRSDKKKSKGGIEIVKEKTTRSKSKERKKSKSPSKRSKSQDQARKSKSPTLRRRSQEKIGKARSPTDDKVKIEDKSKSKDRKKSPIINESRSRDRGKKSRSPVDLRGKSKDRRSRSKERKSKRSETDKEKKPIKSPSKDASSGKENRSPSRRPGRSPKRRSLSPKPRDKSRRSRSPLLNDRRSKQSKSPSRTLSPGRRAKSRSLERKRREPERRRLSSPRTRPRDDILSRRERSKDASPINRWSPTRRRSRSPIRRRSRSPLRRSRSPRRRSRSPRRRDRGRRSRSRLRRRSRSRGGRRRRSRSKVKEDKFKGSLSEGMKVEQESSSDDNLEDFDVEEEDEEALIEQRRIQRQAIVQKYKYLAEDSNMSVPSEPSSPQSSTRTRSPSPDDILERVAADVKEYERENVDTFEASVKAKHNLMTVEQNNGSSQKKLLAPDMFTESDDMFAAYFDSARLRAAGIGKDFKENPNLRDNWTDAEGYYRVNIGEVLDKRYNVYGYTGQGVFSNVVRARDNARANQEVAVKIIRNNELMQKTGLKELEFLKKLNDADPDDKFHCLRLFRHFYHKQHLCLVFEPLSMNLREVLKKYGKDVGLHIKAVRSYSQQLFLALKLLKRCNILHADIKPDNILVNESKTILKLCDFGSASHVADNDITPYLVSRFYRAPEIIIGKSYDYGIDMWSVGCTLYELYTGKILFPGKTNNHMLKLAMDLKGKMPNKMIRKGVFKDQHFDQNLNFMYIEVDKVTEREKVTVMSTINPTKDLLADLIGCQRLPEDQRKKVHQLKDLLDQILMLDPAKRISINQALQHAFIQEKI

Chain of BDNF/NT-3 growth factors receptor (Homo sapiens) (Q16620 32-822 limits assumed): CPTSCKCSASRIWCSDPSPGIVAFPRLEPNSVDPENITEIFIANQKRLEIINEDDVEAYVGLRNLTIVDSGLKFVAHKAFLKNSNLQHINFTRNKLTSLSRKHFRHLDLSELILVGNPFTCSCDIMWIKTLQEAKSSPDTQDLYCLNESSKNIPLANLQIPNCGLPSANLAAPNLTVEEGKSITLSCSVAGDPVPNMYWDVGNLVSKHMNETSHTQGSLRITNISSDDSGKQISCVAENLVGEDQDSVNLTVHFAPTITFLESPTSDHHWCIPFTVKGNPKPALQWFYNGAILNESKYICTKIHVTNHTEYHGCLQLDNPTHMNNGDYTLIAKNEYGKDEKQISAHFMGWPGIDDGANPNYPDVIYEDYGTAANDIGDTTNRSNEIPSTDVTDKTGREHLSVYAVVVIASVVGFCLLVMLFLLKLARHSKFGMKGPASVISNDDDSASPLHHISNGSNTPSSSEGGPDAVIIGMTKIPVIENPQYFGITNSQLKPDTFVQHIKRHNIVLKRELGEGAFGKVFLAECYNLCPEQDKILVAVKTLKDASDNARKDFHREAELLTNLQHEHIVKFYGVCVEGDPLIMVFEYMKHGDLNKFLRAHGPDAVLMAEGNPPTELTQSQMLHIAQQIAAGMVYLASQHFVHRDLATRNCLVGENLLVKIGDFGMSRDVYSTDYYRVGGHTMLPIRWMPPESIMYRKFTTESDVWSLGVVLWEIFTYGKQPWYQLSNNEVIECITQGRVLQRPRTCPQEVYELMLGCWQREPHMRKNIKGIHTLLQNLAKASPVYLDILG
Chain of Homeodomain-interacting protein kinase 2 (Homo sapiens) (Q9H2X6 whole entry, looked up): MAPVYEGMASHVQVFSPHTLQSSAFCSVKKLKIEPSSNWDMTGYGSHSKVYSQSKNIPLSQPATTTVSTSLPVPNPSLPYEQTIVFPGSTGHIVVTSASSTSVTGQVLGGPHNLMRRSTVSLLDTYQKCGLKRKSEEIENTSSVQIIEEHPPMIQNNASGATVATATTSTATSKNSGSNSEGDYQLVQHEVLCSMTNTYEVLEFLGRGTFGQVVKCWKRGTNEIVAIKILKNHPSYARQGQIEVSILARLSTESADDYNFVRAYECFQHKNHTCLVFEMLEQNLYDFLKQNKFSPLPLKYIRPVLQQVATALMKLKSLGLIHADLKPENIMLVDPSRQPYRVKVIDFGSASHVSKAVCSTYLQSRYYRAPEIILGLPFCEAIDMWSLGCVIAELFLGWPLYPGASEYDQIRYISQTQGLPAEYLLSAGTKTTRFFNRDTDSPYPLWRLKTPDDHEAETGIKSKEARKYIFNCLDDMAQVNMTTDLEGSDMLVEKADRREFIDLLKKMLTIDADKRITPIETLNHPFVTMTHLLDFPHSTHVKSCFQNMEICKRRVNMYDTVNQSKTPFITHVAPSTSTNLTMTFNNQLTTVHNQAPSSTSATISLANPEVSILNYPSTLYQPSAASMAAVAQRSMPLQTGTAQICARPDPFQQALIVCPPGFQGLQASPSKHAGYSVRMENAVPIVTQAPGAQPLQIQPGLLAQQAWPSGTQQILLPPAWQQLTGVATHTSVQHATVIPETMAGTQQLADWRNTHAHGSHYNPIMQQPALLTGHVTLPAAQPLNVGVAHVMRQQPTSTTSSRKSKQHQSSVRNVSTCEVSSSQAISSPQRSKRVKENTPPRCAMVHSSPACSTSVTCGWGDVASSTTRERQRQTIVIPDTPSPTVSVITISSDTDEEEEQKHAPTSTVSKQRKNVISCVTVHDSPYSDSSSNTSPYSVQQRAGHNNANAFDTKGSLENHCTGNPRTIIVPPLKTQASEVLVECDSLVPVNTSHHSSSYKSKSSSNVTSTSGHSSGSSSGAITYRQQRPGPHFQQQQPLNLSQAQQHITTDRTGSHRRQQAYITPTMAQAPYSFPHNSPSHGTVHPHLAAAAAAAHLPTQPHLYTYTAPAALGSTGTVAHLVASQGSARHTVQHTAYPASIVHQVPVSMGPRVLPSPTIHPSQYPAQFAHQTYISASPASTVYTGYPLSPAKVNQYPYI

inhibition [1]: 0% | inhibition [2]: 48%
SMILES: CNC(=O)c1ccccc1Oc1nc(Nc2cc(OC)c(OC)c(OC)c2)ncc1Br

inhibition [3]: 0%
SMILES: O=C(N[C@@H](C1CC1)C(F)(F)F)c1cc(-c2cnn3cc(-c4ccc(F)cc4)cnc23)cs1

inhibition [4]: 6% | fold change (FC) [5]: 0 | fold change (FC) [6]: 0.07
SMILES: CC(C)[C@H](NC(=O)c1cc(-c2cnn3cc(-c4ccc(OCCN5CCCCC5)cc4)cnc23)cs1)C(F)(F)F
